Source: ChEMBL document CHEMBL2163314, “Potent aminocyclitol glucocerebrosidase inhibitors are subnanomolar pharmacological chaperones for treating gaucher disease” (J Med Chem, 2012)
Active and inactive are the calls of the source. The calls are words filed in the database; no cut-off is given here.

Molecular target: T1, Non-lysosomal glucosylceramidase (Mus musculus) (UniProt Q69ZF3)
T1 sequence (whole entry): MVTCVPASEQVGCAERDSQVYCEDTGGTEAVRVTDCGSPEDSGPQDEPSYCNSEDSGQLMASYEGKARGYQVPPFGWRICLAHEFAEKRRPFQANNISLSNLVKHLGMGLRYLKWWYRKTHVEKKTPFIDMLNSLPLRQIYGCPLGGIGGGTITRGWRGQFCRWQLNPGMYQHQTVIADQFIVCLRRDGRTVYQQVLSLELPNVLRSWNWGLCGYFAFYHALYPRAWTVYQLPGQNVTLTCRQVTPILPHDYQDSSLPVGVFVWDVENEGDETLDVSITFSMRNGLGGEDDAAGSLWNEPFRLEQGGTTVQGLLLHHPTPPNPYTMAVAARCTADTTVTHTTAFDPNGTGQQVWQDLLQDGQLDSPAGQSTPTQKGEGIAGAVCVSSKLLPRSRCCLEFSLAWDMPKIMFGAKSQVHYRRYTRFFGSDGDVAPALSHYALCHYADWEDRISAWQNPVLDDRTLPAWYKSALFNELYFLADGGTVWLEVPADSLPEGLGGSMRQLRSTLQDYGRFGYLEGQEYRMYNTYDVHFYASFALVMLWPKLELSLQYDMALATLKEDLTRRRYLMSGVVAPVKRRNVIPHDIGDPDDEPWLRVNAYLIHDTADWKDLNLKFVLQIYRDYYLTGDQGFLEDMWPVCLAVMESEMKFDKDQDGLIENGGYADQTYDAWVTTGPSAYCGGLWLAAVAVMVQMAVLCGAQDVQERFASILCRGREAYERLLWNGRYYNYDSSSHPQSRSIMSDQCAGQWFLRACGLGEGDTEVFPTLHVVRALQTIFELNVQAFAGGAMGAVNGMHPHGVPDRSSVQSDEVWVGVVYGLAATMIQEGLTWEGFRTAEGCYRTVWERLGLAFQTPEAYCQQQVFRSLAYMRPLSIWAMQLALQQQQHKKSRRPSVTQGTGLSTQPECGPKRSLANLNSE
Experiment: Inhibition of GBA2 activity in mouse tissue homogenate at 50 uM
Outline: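 Mouse tissue homogenates were used to separate nonlysosomal GBA2 from lysosomal GCase β-glucosidase activity. Compounds were screened at 50 and 5 μM with 3 mM substrate. Two independent experiments, each run in duplicate.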

`CCCCCCCCCN1C[C@H](O)[C@@H](O)[C@H](O)[C@H]1CO` was tested, and the inhibition was “Active”.
